Activity calls are given as the source filed them. The rule behind the calls is not given here.
Legend:
NCI-H460 = experiment: Antitumor activity against human NCI-H460 cells harboring KRAS Q61H/PIK3CA E545K/LKB1 Q37/CDKN2A mutant xenografted in mouse assessed as tumor growth inhibition at 10 mg/kg, po; type: functional; conditions: read-out: TGI
Summary of the method: (§1)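 Human tumor xenografts in mice were dosed orally at the indicated mg/kg. Tumor volume was measured with calipers as (L×W×W)/2. %TGI = 100 × [1 − (AUC treatment/d)/(AUC vehicle/d)], using the area under the fitted tumor-growth curve per day for each dose group relative to vehicle.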

[1] = molecular target: Epidermal growth factor receptor (Homo sapiens, UniProt P00533); experiment: Inhibition of EGFR (unknown origin)
EBC-1 [2] = experiment: Antitumor activity against human EBC-1 cells harboring MET amp and EGFR G719S/L858R mutant xenografted in mouse assessed as tumor growth inhibition at 10 mg/kg, po; type: functional; conditions: read-out: TGI
Summary of the method: (§2)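 Single-agent dose ranging in human tumor xenograft mice at 2.5, 5 or 10 mg/kg oral. Tumor volume was measured by caliper as (L×W×W)/2. %TGI = 100×[1 − AUC(treatment/d)/AUC(vehicle/d)] from the fitted growth curve per dose group, relative to vehicle.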

[3] = molecular target: G protein-coupled receptor kinase 5 (Homo sapiens, UniProt P34947); experiment: Inhibition of GRK5 (unknown origin)
[4] = Antitumor activity against human A375.X1 cells harboring BRAF V600E/CDKN2A E61 mutant xenografted in mouse assessed as tumor growth inhibition at 10 mg/kg, po; type: functional; conditions: A375.X1, read-out: TGI; summary of the method: as §2
[5] = Antitumor activity against human A2058-X1 cells harboring BRAF V600E/PTEN L112Q/V175/TP53 V274F mutant xenografted in mouse assessed as tumor growth inhibition at 10 mg/kg, po; type: functional; conditions: A2058-X1, read-out: TGI; summary of the method: as §2
[6] = molecular target: Fibroblast growth factor receptor 3 (Homo sapiens, UniProt P22607); experiment: Inhibition of FGFR3 (unknown origin)
[7] = molecular target: Ribosomal protein S6 kinase alpha-1 (Homo sapiens, UniProt Q15418); experiment: Inhibition of Rsk1 (unknown origin)
888-mel [8] = experiment: Inhibition of PI3K/MEK signaling pathway in human 888-mel cells assessed as decrease in ERK phosphorylation by incubated for 24 hrs by Western blot analysis; type: cell-based
A2058 [9] = experiment: (§3) Antitumor activity against human A2058 cells harboring BRAF V600E/PTEN deletion mutant xenografted in mouse assessed as decrease in cyclin D1 level at 15 mg/kg, po administered every third day for 21 days and measured after 72 hrs post dose in presence of 4-(2-(1H-indazol-4-yl)-6-((4-(methylsulfonyl)piperazin-1-yl)methyl)thieno[3,2-d]pyrimidin-4-yl)morpholine by Western blot analysis; type: functional, organism-based; conditions: time 576.0 hrs
Hs 695T = experiment: Antiproliferative activity against human Hs 695T cells assessed reduction in cell viability incubated for 4 days in presence of 4-(2-(1H-indazol-4-yl)-6-((4-(methylsulfonyl)piperazin-1-yl)methyl)thieno[3,2-d]pyrimidin-4-yl)morpholine by celltiter-glo assay; type: functional; conditions: time 4 day
Summary of the method: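 4-day CellTiter-Glo viability read-out on melanoma lines, cells exposed to increasing concentrations of each inhibitor alone and in combination.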

NCI-H2122 = experiment: Antitumor activity against human NCI-H2122 cells xenografted in mouse assessed as tumor growth inhibition at 20 mg/kg, po administered once a day for 21 days; type: functional; conditions: NCI-H2122, 504 h, time 21 day, read-out: TGI
Summary of the method: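 Mice bearing NCI-H2122 xenografts were given MEK inhibitor, PI3K inhibitor, or both, orally once daily for 21 consecutive days at the doses labeled. Caliper tumor volumes were calculated as (L×W×W)/2. %TGI was derived from the AUC of the fitted growth curve per day relative to vehicle.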

MIA PaCa-2 = experiment: Antitumor activity against human MIA PaCa-2 cells harboring KRAS G12C/NOTCH1 L2458V mutant xenografted in mouse assessed as tumor growth inhibition at 10 mg/kg, po; type: functional; conditions: read-out: TGI; summary of the method: as §2
A2058 [10] = experiment: Antitumor activity against human A2058 cells harboring BRAF V600E/PTEN L112Q/V175/TP53 V274F mutant xenografted in mouse assessed as tumor growth inhibition at 10 mg/kg, po; type: functional; conditions: read-out: TGI
Summary of the method: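 Mice carrying human tumor xenografts dosed orally once daily for 21 consecutive days. Tumor volume measured by calipers as (L×W×W)/2. %TGI = 100×[1 − AUC(treatment/day)/AUC(vehicle/day)], using the area under the fitted growth curve relative to vehicle.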

[11] = molecular target: Serine/threonine-protein kinase Chk1 (Homo sapiens, UniProt O14757); experiment: Inhibition of CHK1 (unknown origin)
SK-OV-3 = experiment: Antitumor activity against human SK-OV-3 cells harboring FBXW7 R505L and CDKN2A mutant xenografted in mouse assessed as tumor growth inhibition at 5 mg/kg, po; type: functional; conditions: read-out: TGI; summary of the method: as §1
[12] = molecular target: Platelet-derived growth factor receptor alpha (Homo sapiens, UniProt P16234); experiment: Inhibition of PDGFRalpha (unknown origin)
[13] = molecular target: Serine/threonine-protein kinase Sgk1 (Homo sapiens, UniProt O00141); experiment: Inhibition of SGK (unknown origin)
FaDu = experiment: Antitumor activity against human FaDu cells harboring SMAD4 del/TP53 R248L/CDKN2A mutant xenografted in mouse assessed as tumor growth inhibition at 2.5 mg/kg, po; type: functional; conditions: read-out: TGI; summary of the method: as §2
[14] = molecular target: Tyrosine-protein kinase ZAP-70 (Homo sapiens, UniProt P43403); experiment: Inhibition of ZAP70 (unknown origin)
A2058 [15] = experiment: Antitumor activity against human A2058 cells harboring BRAF V600E/PTEN deletion mutant xenografted in mouse assessed as decrease in tumor volume at 1.5 mg/kg, po administered once daily for 21 days in presence of GDC-0980 by digital calipers analysis; type: functional, organism-based; conditions: time 21.0 day
888-mel [16] = experiment: Induction of apoptosis in human 888-mel cells assessed as increase in cleaved PARP level incubated for 24 hrs in presence of 4-(2-(1H-indazol-4-yl)-6-((4-(methylsulfonyl)piperazin-1-yl)methyl)thieno[3,2-d]pyrimidin-4-yl)morpholine by immunoblotting analysis; type: functional, cell-based
A2058 [17] = experiment: as §3, with “increase” for “decrease”, “Bim” for “cyclin D1”; type: functional, organism-based; conditions: time 576.0 hrs
[18] = molecular target: Death-associated protein kinase 1 (Homo sapiens, UniProt P53355); experiment: Inhibition of DAPK1 (unknown origin)
EBC-1 [19] = experiment: Antitumor activity against human EBC-1 cells harboring MET amp and EGFR G719S/L858R mutant xenografted in mouse assessed as tumor growth inhibition at 5 mg/kg, po; type: functional; conditions: read-out: TGI; summary of the method: as §2
DLD-1 = experiment: Antitumor activity against human DLD-1 cells xenografted in mouse assessed as tumor growth inhibition at 15 mg/kg, po administered once a day for 21 days; type: functional; conditions: DLD-1, 504 h, time 21 day, read-out: TGI
Summary of the method: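 Human tumor xenografts in mice. Drugs given orally, as single agents or combined with the PI3K inhibitor. Schedules were daily (QD) or every third day (Q3D) over 21 days. Tumor volume was measured by caliper as (L×W×W)/2. %TGI = 100×[1 − AUC(treatment/d)/AUC(vehicle/d)] from fitted growth curves, with group means. Tumor lysates were immunoblotted for pS6.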

[20] = molecular target: Phosphatidylinositol 4,5-bisphosphate 3-kinase catalytic subunit gamma isoform (Homo sapiens, UniProt P48736); experiment: Inhibition of PI3Kgamma (unknown origin)
Phosphatidylinositol 4,5-bisphosphate 3-kinase catalytic subunit gamma isoform, sequence (P48736 whole entry, canonical isoform): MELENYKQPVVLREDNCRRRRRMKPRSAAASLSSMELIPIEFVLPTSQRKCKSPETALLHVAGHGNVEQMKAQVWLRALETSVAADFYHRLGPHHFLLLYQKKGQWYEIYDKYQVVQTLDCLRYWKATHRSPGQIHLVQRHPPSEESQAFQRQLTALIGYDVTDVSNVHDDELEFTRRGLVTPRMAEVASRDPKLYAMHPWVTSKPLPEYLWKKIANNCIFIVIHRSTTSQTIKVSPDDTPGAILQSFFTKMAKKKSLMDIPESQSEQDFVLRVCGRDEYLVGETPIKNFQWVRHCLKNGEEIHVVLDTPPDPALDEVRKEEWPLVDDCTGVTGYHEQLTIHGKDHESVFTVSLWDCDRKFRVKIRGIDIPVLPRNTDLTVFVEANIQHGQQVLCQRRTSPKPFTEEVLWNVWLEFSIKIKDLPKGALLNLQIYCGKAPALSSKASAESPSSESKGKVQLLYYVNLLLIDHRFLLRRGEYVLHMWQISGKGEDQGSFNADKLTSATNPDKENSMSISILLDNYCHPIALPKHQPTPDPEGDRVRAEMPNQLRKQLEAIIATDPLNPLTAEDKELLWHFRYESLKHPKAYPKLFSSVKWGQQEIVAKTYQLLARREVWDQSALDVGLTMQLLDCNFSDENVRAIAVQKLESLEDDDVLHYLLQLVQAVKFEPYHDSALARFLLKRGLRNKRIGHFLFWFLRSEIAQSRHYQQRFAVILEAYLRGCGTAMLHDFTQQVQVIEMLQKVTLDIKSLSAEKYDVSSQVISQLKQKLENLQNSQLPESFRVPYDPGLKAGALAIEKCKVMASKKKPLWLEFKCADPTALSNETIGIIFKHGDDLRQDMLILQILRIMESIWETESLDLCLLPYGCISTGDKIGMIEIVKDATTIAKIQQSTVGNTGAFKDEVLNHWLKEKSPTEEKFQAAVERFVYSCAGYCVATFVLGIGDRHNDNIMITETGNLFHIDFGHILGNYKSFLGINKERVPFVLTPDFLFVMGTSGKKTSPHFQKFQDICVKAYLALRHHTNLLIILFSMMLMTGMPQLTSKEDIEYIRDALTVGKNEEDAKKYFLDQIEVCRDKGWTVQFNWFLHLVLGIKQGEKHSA

Ribosomal protein S6 kinase alpha-1, sequence (Q15418 whole entry): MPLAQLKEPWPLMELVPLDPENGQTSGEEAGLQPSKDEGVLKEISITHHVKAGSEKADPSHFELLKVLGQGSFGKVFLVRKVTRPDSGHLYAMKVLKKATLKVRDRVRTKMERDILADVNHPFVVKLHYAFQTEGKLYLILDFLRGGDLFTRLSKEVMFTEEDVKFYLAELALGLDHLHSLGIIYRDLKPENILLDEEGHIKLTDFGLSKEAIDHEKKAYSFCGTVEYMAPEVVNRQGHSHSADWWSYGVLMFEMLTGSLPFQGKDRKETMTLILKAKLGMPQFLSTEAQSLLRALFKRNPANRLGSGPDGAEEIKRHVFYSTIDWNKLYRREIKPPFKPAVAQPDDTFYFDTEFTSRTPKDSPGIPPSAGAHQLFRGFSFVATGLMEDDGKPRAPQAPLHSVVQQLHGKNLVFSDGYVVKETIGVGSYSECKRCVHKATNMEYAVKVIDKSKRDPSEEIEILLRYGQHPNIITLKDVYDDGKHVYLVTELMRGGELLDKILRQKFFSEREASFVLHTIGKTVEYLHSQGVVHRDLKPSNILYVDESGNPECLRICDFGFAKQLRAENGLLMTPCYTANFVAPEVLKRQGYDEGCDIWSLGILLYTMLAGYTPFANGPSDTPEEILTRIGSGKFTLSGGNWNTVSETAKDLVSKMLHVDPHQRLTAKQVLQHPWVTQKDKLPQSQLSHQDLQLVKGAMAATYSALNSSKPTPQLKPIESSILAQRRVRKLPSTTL
Serine/threonine-protein kinase Sgk1, sequence (O00141 whole entry): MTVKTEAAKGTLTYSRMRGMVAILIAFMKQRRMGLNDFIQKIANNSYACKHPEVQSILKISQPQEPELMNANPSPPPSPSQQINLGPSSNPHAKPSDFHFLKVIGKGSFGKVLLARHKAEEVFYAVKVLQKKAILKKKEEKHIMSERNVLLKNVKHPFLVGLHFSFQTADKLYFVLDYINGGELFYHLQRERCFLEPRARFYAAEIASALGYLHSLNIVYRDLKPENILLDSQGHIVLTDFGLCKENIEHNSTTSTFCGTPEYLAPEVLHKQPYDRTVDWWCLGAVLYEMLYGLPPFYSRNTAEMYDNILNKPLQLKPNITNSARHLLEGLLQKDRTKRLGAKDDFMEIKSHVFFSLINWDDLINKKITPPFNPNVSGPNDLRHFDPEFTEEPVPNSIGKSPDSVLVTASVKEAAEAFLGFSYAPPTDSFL
G protein-coupled receptor kinase 5, sequence (P34947 whole entry): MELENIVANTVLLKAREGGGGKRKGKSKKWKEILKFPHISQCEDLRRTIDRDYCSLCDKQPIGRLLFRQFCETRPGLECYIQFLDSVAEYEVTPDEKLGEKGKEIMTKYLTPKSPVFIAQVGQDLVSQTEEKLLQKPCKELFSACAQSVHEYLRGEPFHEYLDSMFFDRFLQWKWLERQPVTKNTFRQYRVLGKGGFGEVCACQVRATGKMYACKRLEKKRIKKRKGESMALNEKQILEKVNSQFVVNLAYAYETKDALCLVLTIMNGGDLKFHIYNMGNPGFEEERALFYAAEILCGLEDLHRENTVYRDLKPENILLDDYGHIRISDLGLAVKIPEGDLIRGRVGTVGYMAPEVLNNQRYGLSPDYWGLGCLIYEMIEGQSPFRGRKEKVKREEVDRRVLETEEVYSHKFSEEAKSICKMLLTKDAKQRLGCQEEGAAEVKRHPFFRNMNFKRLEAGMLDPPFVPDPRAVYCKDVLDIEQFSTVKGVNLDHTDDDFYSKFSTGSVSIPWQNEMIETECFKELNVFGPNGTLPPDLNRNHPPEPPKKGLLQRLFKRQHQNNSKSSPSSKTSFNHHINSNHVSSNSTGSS
Death-associated protein kinase 1, sequence (P53355 whole entry): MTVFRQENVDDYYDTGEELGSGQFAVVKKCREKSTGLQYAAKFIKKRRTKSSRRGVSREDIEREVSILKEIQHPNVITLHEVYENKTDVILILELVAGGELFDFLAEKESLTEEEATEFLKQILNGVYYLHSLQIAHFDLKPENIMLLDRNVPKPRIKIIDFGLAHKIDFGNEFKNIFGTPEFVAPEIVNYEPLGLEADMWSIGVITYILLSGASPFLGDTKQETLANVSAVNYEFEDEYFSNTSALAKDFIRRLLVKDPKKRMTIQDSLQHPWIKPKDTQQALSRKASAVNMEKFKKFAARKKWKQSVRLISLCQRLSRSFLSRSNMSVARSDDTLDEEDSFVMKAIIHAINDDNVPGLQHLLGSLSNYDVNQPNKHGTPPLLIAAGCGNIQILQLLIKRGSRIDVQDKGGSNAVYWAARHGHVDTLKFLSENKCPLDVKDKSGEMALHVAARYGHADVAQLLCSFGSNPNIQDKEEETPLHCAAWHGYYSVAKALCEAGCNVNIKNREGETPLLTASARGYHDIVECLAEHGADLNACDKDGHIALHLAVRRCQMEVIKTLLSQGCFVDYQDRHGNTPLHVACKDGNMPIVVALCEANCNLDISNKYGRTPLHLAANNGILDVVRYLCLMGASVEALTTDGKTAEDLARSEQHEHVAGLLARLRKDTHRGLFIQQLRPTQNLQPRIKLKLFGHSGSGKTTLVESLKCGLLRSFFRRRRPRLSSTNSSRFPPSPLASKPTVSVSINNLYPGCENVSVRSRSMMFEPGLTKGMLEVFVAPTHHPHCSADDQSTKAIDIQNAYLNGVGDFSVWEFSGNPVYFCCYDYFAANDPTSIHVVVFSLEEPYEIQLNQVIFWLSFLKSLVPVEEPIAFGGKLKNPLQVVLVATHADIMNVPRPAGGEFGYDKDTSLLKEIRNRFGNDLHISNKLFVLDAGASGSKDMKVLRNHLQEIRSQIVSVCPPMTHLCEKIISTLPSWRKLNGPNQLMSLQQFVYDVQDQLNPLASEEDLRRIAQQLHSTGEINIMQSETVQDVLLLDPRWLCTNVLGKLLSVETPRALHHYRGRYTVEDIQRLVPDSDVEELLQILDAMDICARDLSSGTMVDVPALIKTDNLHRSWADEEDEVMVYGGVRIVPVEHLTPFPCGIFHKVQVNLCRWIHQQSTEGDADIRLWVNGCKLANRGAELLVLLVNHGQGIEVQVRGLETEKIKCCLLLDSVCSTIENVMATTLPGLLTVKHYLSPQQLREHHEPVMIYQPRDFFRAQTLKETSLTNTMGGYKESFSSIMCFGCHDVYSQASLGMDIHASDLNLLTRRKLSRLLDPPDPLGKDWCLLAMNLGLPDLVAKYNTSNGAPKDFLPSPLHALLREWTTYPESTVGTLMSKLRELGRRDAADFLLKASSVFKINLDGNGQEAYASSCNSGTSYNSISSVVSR
Tyrosine-protein kinase ZAP-70, sequence (P43403 whole entry): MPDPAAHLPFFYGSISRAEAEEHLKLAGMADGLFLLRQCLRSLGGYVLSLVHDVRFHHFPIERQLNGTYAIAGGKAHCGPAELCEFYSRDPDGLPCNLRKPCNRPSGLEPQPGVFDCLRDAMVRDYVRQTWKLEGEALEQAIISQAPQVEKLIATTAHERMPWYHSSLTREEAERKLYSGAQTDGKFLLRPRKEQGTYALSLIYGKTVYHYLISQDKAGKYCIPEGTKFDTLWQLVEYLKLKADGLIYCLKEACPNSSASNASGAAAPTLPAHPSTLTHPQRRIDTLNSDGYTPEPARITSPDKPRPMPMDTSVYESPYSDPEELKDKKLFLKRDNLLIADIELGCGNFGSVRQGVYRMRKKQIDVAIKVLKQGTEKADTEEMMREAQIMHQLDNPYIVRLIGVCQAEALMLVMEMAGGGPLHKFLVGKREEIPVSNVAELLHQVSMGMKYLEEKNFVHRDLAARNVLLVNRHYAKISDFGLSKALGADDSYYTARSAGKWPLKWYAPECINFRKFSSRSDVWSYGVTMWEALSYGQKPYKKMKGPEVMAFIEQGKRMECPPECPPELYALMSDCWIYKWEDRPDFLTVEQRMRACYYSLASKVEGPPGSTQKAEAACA

IC50 [1]: > 10 µM | IC50 [3]: > 10 µM | IC50 [6]: > 10 µM | IC50 [7]: > 10 µM | IC50 [11]: > 10 µM | IC50 [12]: > 10 µM | IC50 [13]: > 10 µM | IC50 [14]: > 10 µM | IC50 [20]: > 10 µM
SMILES: O=C(c1ccc(F)c(F)c1Nc1ccc(I)cc1F)N1CC(O)([C@@H]2CCCCN2)C1 [COBIMETINIB]
inhibition in vivo at 10 mg/kg (NCI-H460): 9% | inhibition in vivo at 10 mg/kg (EBC-1 [2]): 40% | inhibition in vivo at 10 mg/kg [4]: 104% | inhibition in vivo at 10 mg/kg [5]: 61% | inhibition (888-mel [8]): Active | Activity (A2058 [9]): Active | Activity (Hs 695T): 60% | inhibition in vivo at 20 mg/kg (NCI-H2122): 61% | inhibition in vivo at 10 mg/kg (MIA PaCa-2): 12% | inhibition in vivo at 10 mg/kg (A2058 [10]): 47.3% | inhibition in vivo at 5 mg/kg (SK-OV-3): 69% | inhibition in vivo at 2.5 mg/kg (FaDu): 4% | Activity (A2058 [15]): Active | Activity (888-mel [16]): Active | Activity (A2058 [17]): Active | IC50 [18]: > 10 µM | inhibition in vivo at 5 mg/kg (EBC-1 [19]): 7% | inhibition in vivo at 15 mg/kg (DLD-1): 2%

Reference: ChEMBL document CHEMBL5678805, “Intermittent administration of MEK inhibitor GDC-0973 plus PI3K inhibitor GDC-0941 triggers robust apoptosis and tumor growth inhibition” (Cancer Res, 2012)
